Data taken from ChEMBL document CHEMBL5316375, “Discovery of Novel, Selective Prostaglandin EP4 Receptor Antagonists with Efficacy in Cancer Models” (ACS Med Chem Lett, 2023).
Values belong to the molecule of their own block, whether it stands above or below them.

Experiments:
[1] = molecular target: Prostaglandin E2 receptor EP4 subtype (Homo sapiens, UniProt P35408); assay: Antagonist activity at human EP4 receptor overexpressed in HEK293 cells assessed as inhibition of PGE2-induced cAMP formation preincubated for 15 mins followed by PGE addition and measured after 30 mins by Eu-cAMP tracer based assay; format: functional, cell-based
[2] = Microsomal stability in rat liver microsomes assessed as half life at 1 uM measured for 60 mins by LC-MS/MS analysis; format: ADME, Microsome
[3] = Microsomal stability in human liver microsomes assessed as half life at 1 uM measured for 60 mins by LC-MS/MS analysis; format: ADME, Microsome
[4] = Toxicity in BALB/c mouse allografted with CT26 cells assessed as reduction in body weight at 75 to 150 mg/kg, po administered daily for 21 days and measured every 2 to 3 days in presence of 300 mg/kg capecitabine; format: organism-based; conditions: in vivo, 504 h, dose 75-150 mg/kg, time 21 day
Procedure, shortened: (§1)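 CT-26 tumors in BALB/c mice (n = 6/group) dosed orally once daily from day 8 after implantation until day 21, in vehicle 0.5% carboxymethylcellulose sodium. Groups: vehicle, capecitabine 300 mg/kg alone, or capecitabine 300 mg/kg plus EP4 antagonist at 75 or 150 mg/kg. Tumor volume, TGI versus vehicle, body weight and tumor weight were recorded, with Dunnett's test.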

[5] = Oral bioavailability in Sprague-Dawley rat at 10 mg/kg; format: ADME, organism-based; conditions: in vivo
[6] = Half life in Sprague-Dawley rat at 10 mg/kg, po; format: ADME, organism-based; conditions: in vivo
[7] = molecular target: T1, Prostaglandin E2 receptor EP1 subtype (Homo sapiens, UniProt P34995); assay: Antagonist activity at EP1 receptor (unknown origin)
T1 sequence (P34995 whole entry): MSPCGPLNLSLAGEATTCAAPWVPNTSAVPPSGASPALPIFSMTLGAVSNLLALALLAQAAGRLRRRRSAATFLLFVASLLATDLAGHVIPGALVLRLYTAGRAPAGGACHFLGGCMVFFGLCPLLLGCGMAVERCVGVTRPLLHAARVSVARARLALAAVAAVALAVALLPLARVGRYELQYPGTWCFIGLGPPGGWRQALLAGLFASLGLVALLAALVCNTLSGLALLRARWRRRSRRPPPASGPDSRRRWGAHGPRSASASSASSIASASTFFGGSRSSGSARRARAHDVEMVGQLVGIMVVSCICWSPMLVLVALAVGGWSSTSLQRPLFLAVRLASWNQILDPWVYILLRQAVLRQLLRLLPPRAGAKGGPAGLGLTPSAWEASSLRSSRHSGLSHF

[8] = molecular target: T2, Prostaglandin E2 receptor EP2 subtype (Homo sapiens, UniProt P43116); assay: Antagonist activity at EP2 receptor (unknown origin)
[9] = Cmax in Sprague-Dawley rat at 10 mg/kg, po; format: ADME, organism-based; design: dose 10 mg/kg, route po; conditions: in vivo
[10] = Cmax in Sprague-Dawley rat at 1 mg/kg, iv; format: ADME, organism-based; design: dose 1 mg/kg, route iv; conditions: in vivo
[11] = molecular target: T3, Prostaglandin E2 receptor EP3 subtype (Homo sapiens, UniProt P43115); assay: Displacement of [3H]-PGE2 from EP3 receptor membrane (unknown origin) measured after 2 hrs by Microscint-O scintillation counting analysis; format: cell membranes
T3 sequence (P43115 whole entry): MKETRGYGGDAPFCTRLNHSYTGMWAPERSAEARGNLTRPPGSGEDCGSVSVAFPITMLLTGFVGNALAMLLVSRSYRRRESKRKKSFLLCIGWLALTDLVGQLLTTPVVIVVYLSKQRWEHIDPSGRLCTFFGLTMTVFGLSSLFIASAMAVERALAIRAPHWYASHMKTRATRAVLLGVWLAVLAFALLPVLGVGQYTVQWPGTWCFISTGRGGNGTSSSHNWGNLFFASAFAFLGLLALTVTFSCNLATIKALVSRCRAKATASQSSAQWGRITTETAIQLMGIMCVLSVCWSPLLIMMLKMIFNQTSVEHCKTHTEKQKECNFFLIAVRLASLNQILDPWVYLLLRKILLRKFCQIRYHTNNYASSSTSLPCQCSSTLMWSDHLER

[12] = Tmax at Sprague-Dawley rat at 10 mg/kg, po; format: ADME, organism-based; conditions: in vivo
[13] = Plasma protein binding in rat at 1 uM incubated for 6 hrs by LC-MS/MS analysis; format: ADME, cell-free
[14] = Plasma protein binding in human assessed as parent compound remaining at 1 uM incubated for 6 hrs by LC-MS/MS analysis; format: ADME, cell-free
[15] = molecular target: T3, Prostaglandin E2 receptor EP3 subtype; assay: Antagonist activity at EP3 receptor (unknown origin)
[16] = Microsomal stability in mouse liver microsomes assessed as half life at 1 uM measured for 60 mins by LC-MS/MS analysis; format: ADME, Microsome
[17] = molecular target: Voltage-gated inwardly rectifying potassium channel KCNH2 (Homo sapiens, UniProt Q12809); assay: Inhibition of hERG; format: toxicity
[18] = Plasma protein binding in rat assessed as parent compound remaining at 1 uM incubated for 6 hrs by LC-MS/MS analysis; format: ADME, cell-free
[19] = Plasma protein binding in human at 1 uM incubated for 6 hrs by LC-MS/MS analysis; format: ADME, cell-free
[20] = Plasma protein binding in mouse at 1 uM incubated for 6 hrs by LC-MS/MS analysis; format: ADME, cell-free
[21] = AUC (0 to infinity) in Sprague-Dawley rat at 10 mg/kg, po; format: ADME, organism-based; design: dose 10 mg/kg, route po; conditions: in vivo
[22] = AUC (0 to infinity) in Sprague-Dawley rat at 1 mg/kg, iv; format: ADME, organism-based; design: dose 1 mg/kg, route iv; conditions: in vivo
[23] = Clearance in Sprague-Dawley rat at 1 mg/kg, iv; format: ADME, organism-based; conditions: in vivo
[24] = molecular target: T1, Prostaglandin E2 receptor EP1 subtype; assay: Displacement of [3H]-PGE2 from EP1 receptor membrane (unknown origin) measured after 2 hrs by Microscint-O scintillation counting analysis; format: cell membranes
[25] = Half life in Sprague-Dawley rat at 1 mg/kg, iv; format: ADME, organism-based; conditions: in vivo
[26] = Toxicity in BALB/c mouse allografted with CT26 cells assessed as body weight loss at 75 to 150 mg/kg, po qd administered for 11 days and measured every 2 to 3 days; format: organism-based; conditions: in vivo, 264 h, dose 75-150 mg/kg, time 11 day
Procedure, shortened: (§2)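 CT-26 tumors in BALB/c mice grown to 100–200 mm3, then animals randomized (n = 6/group). Dosing was oral, once daily for 11 days, in vehicle 0.5% carboxymethylcellulose sodium in PBS. Groups: vehicle, 75 or 150 mg/kg, or E7046 150 mg/kg. Tumor volume, TGI versus vehicle, body weight and day-11 tumor weight were recorded, with Dunnett's test versus vehicle.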

[27] = AUC (0 to t) in Sprague-Dawley rat at 1 mg/kg, iv; format: ADME, organism-based; design: dose 1 mg/kg, route iv; conditions: in vivo
[28] = molecular target: T2, Prostaglandin E2 receptor EP2 subtype; assay: Displacement of [3H]-PGE2 from EP2 receptor membrane (unknown origin) measured after 2 hrs by Microscint-O scintillation counting analysis; format: cell membranes
[29] = Plasma protein binding in mouse assessed as parent compound remaining at 1 uM incubated for 6 hrs by LC-MS/MS analysis; format: ADME, cell-free
[30] = Volume of distribution at steady state in Sprague-Dawley rat at 1 mg/kg, iv; format: ADME, organism-based; conditions: in vivo, read-out: Vdss
[31] = AUC (0 to t) in Sprague-Dawley rat at 10 mg/kg, po; format: ADME, organism-based; design: dose 10 mg/kg, route po; conditions: in vivo
CT26 [32] = assay: Antitumor activity against mouse CT26 cells allografted in BALB/c mouse assessed as mean tumor volume at 150 mg/kg, po qd administered every day for 11 days measured for every 2 or 3 days (reference value: 2145.58 +/- 152.9 mm3); format: functional; conditions: time 11 day; procedure, shortened: as §2
CT26 [33] = assay: Antitumor activity against mouse CT26 cells allografted in BALB/c mouse assessed as tumor growth inhibition at 150 mg/kg, po qd administered every day for 11 days measured for every 2 or 3 days relative to control; format: functional; conditions: CT26, 264 h, time 11 day, read-out: TGI; procedure, shortened: as §2
CT26 [34] = assay: Antitumor activity against mouse CT26 cells allografted in BALB/c mouse assessed as tumor growth inhibition at 300 mg/kg, po qd administered for 21 days starting from day 8 post tumor implantation measured once for every 2 or 3 days relative to control; format: functional; conditions: CT26, 504 h, time 21 day, read-out: TGI; procedure, shortened: as §1
[35] = Toxicity in BALB/c mouse allografted with CT26 cells assessed as effect on body weight at 300 mg/kg, po administered daily for 21 days and measured every 2 to 3 days; format: organism-based; conditions: in vivo, 504 h, time 21 day; procedure, shortened: as §1
CT26 [36] = assay: Antitumor activity against mouse CT26 cells allografted in BALB/c mouse assessed as mean tumor volume at 300 mg/kg, po qd administered for 21 days starting from day 8 post tumor implantation measured once for every 2 or 3 days (reference value: 2036.95 +/- 333.12 mm3); format: functional; conditions: time 21 day; procedure, shortened: as §1

T2 sequence (P43116 whole entry): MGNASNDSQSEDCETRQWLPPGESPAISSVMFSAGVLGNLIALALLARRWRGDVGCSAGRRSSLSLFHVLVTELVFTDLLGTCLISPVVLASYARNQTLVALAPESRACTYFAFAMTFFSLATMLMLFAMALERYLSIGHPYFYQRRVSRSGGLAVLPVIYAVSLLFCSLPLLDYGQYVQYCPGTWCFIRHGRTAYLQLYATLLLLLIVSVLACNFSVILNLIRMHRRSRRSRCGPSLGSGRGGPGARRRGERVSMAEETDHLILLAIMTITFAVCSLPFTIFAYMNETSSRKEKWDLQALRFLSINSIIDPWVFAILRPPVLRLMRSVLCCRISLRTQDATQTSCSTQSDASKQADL
Prostaglandin E2 receptor EP4 subtype, sequence (P35408 whole entry): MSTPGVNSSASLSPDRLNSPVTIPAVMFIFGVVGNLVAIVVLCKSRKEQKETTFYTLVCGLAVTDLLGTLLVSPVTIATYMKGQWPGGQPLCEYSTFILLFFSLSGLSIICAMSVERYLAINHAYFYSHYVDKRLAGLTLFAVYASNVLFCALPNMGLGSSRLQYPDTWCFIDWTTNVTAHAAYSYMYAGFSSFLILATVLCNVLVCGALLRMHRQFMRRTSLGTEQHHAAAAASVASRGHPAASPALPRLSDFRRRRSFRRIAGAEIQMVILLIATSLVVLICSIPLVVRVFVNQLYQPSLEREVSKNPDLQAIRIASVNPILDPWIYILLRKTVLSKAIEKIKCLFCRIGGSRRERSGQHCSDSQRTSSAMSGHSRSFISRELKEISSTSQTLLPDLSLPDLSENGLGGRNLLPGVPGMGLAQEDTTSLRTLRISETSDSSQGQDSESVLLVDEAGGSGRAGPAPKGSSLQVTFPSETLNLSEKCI
Voltage-gated inwardly rectifying potassium channel KCNH2, sequence (Q12809 whole entry): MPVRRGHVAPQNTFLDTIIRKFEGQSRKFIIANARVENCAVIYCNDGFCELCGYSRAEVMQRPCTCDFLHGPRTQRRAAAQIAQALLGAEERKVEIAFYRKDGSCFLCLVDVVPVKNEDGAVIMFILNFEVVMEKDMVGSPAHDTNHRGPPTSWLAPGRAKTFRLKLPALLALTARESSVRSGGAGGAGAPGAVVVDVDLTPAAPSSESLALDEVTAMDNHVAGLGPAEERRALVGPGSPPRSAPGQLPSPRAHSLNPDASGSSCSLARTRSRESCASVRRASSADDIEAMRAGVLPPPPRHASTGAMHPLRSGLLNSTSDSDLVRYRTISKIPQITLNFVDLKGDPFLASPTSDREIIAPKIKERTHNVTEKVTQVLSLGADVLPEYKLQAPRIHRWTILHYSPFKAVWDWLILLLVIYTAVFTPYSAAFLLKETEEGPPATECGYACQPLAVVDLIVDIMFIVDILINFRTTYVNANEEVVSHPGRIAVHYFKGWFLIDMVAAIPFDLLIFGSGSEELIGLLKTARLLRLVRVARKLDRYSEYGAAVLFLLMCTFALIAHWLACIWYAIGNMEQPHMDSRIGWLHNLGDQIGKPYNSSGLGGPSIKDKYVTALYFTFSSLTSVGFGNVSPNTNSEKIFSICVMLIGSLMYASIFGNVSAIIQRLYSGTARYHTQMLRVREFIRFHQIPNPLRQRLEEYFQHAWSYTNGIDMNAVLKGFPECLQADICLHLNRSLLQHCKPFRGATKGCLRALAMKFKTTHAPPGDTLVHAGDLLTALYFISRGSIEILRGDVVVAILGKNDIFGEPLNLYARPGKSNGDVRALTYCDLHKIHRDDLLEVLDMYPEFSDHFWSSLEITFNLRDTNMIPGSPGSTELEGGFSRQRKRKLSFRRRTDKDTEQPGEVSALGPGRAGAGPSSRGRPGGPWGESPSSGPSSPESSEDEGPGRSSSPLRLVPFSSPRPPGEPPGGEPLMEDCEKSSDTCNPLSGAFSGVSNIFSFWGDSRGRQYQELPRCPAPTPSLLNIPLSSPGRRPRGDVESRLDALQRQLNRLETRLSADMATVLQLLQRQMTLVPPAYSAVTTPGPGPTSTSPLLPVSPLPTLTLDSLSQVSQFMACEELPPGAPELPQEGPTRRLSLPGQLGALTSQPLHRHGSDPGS

IC50 [1]: > 10 µM
SMILES: C[C@H](NC(=O)c1c(Nc2cccc(C(F)(F)F)c2)c2ccccc2n1C)c1ccc(C(N)=O)cc1

half-life at 1 µM [2]: 4.33 h | half-life at 1 µM [3]: 0.404 h | bioavailability [5]: 76.1% | half-life [6]: 2.7 h | IC50 [7]: > 10 µM | IC50 [8]: > 10 µM | Cmax [9]: 8240 ng/mL | Cmax [10]: 4630 ng/mL | Ki [11]: > 6.4 µM | Tmax [12]: 0.5 h | PPB [13]: 99.73% | residual activity [14]: 83.02% | IC50 [15]: > 10 µM | half-life at 1 µM [16]: 1.64 h | residual activity [18]: 88.79% | PPB [19]: 99.68% | PPB [20]: 99.66% | AUC(0-inf) [21]: 25700 ng·h/mL | AUC(0-inf) [22]: 3420 ng·h/mL | clearance [23]: 4.95 mL/min/kg | Ki [24]: > 9.6 µM | half-life [25]: 1.4 h | AUC(0-t) [27]: 3380 ng·h/mL | Ki [28]: > 8.8 µM | residual activity [29]: 70.47% | Vd [30]: 0.41 L/kg | AUC(0-t) [31]: 25700 ng·h/mL
SMILES: C[C@H](NC(=O)c1c(Nc2cccc(C(F)(F)F)c2)c2ccccc2n1C)c1ccc(C(=O)O)cc1
Activity [4]: Non-Toxic | IC50 [17]: > 40 µM | Activity [26]: Non-Toxic

Ki [11]: > 6.4 µM | Ki [24]: > 9.6 µM | Ki [28]: > 8.8 µM
SMILES: Cn1c(C(=O)NC2(c3ccc(C(=O)O)cc3)CC2)c(Nc2cccc(C(F)(F)F)c2)c2ccccc21

SMILES: C[C@H](NC(=O)c1c(C(F)F)nn(C)c1Oc1cccc(C(F)(F)F)c1)c1ccc(C(=O)O)cc1 [PALUPIPRANT]
Activity (CT26 [32]): 1619.76 mm3 | inhibition in vivo at 150 mg/kg (CT26 [33]): 25.9%

SMILES: CCCCCOC(=O)Nc1nc(=O)n([C@@H]2O[C@H](C)[C@@H](O)[C@H]2O)cc1F [CAPECITABINE]
inhibition in vivo at 300 mg/kg (CT26 [34]): 67.9% | Activity [35]: Non-Toxic | Activity (CT26 [36]): 707.13 mm3

IC50 [15]: 0.033 µM
SMILES: COc1ccc(Br)cc1S(=O)(=O)NC(=O)/C=C/c1ccccc1Cc1ccc2ccccc2c1
